# Screens (PubChem)
# Shown are actives, neighbours in structure and some others; about 0.96% of the full set was active somewhere.
# RPL19A-GFP yeast = RPL19A-GFP expression modulators in yeast, primary screen, cell-based, S. cerevisiae, multiplex flow cytometry, MLPCN; 330,000 tested, 0.3% active; percent response vs DMSO, % at 10 µM; S. cerevisiae RPL19A-GFP strain, 3 h; hits give low values; AID 2025, 2009;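 active means percent response vs DMSO below 50%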;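 further: median channel GFP fluorescence of the barcoded RPL19A-GFP strain; ratio of sample median GFP to plate DMSO average so 100% = DMSO; lower means less RPL19A-GFP as with rapamycin TOR inhibition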
# AGP1 TOR yeast = modulators of AGP1-GFP expression in yeast TOR pathway, primary screen, cell-based, multiplex flow cytometry, S. cerevisiae, MLPCN library. 3 h; GFP as percent of DMSO wells. GFP response vs DMSO, % at 10 µM. 320,000 tested, 0.02% active. AID 2066, 2009;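 active means GFP response relative to DMSO above a set limit, near screen average plus 3 SD, cut at about 150% in these data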;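 further: median GFP channel fluorescence of the gated AGP1 strain per well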
# LAP4-GFP MLPCN = modulators of LAP4-GFP expression in yeast, primary screen, S. cerevisiae, multiplex flow cytometry, MLPCN library; GFP response vs DMSO, % at 10 µM; AID 2023, 2009; 3 h; median GFP as percent of DMSO wells; 320,000 tested, 0.34% active;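 active means GFP response vs DMSO above a set limit, about the screen mean plus 3 SD, cut at about 150% in these data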
# MEP2 TOR yeast = modulators of MEP2-GFP levels in yeast, primary screen, S. cerevisiae, multiplex flow cytometry, MLPCN library | S. cerevisiae MEP2-GFP strain, 3 h; 100% = DMSO control level | GFP response vs DMSO, % at 10 µM | 330,000 tested, 0.51% active;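 active means GFP response versus DMSO above a set limit, roughly screen mean plus 3 SD, cut at about 180% in these data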;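 further: median GFP fluorescence of the barcode-gated MEP2-GFP cells per well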
# CIT2-GFP yeast = modulators of CIT2-GFP expression in yeast, primary screen, S. cerevisiae, GFP fusion, multiplex flow cytometry, MLPCN library. 320,000 tested, 0.065% active. GFP response vs DMSO, % at 10 µM. AID 2029, 2009. S. cerevisiae CIT2-GFP strain, 3 h; 100 means same as DMSO wells;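 active means GFP response relative to DMSO above a set limit, near the screen mean plus 3 SD, cut at about 150% in these data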;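 further: ratio of well median GFP fluorescence to mean of DMSO wells on the plate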
# T cell modulator = modulators of CD8 T cell-vesicle binding, primary screen, mouse 2C CD8+ T cells, flow cytometry; 2C CD8+ T cell-vesicle binding; hits give low values; response (vesicle binding), % at 7 µM; 330,000 tested, 0.068% active; AID 2052, 2009;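 active means response, share of CD8 T cells binding vesicles, and their 90th percentile fluorescence all below set limits, cut at about 80% in these data, passing the limit was not always enough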;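 further: values below 100% mean blocked vesicle binding to the CD8+ T cells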
#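 Material: 2C TCR transgenic mouse naive CD8+ T cells, MACS-purified. Also added: QL9-charged Drosophila Ld/ICAM-1/B7-1 vesicles. Timing: binding 1.5 h at 37 °C. Measured by: high-throughput flow cytometry with anti-B7-1 and anti-CD8 staining. Read-out: percent CD8+ FL2 mean versus row control. Controls: Unloaded micro-vesicles (low), QL9 vesicles with 0.7% DMSO (high).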
# LAP4 cherry2 = LAP4-GFP expression modulators in yeast, confirmation, cell-based, second cherry pick, flow cytometry; shares compounds with LAP4-GFP MLPCN; S. cerevisiae LAP4-GFP strain, 3 h; GFP response vs DMSO, % at 10 µM; 590 tested, 20% active; AID 2621, 2010;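 active means GFP signal as percent of the solvent control above about 150%, meaning raised reporter expression, limit read from the data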;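 further: ratio of well median GFP fluorescence to plate DMSO mean so 100% = DMSO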
# MEP2-GFP pick2 = modulators of MEP2-GFP levels in yeast, confirmation, S. cerevisiae, flow cytometry GFP, second cherry picks. 590 tested, 10% active. S. cerevisiae MEP2-GFP strain, 3 h. shares compounds with LAP4-GFP MLPCN. GFP response vs DMSO, % at 10 µM;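 active means GFP signal above 150% of the solvent control wells, that is a rise of more than half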;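 further: median channel GFP fluorescence of all gated yeast cells per well; ratio of median GFP to plate DMSO average so 100% = DMSO level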
# RPL19A-GFP pick2 = RPL19A-GFP modulators in TOR pathway yeast, confirmation, cell-based, S. cerevisiae, flow cytometry, second cherry pick. 590 tested, 3% active. GFP response vs DMSO, % at 10 µM. shares compounds with LAP4-GFP MLPCN. S. cerevisiae RPL19A-GFP strain, 3 h; hits give low values; 100% means same as DMSO wells;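 active means under 65% GFP response relative to DMSO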;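 further: median GFP channel fluorescence per well over the all cells gate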
# CIT2 GFP CP2 = modulators of CIT2-GFP expression in yeast, confirmation, flow cytometry, second cherry pick, single plex; S. cerevisiae CIT2-GFP strain, 3 h; DMSO control wells read 100%; GFP response vs DMSO, % at 10 µM; shares compounds with LAP4-GFP MLPCN; 590 tested, 8% active;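 active means GFP response vs DMSO above about 150%, limit read from the data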;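 further: median green fluorescence per well over all gated yeast cells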
# AGP1-GFP pick2 = AGP1-GFP expression modulators, hit retest, confirmation, cell-based, flow cytometry, S. cerevisiae, cherry pick set 2; shares compounds with LAP4-GFP MLPCN; S. cerevisiae AGP1-GFP strain, 3 h; percent response vs DMSO, % at 10 µM; 590 tested, under 10 active; AID 2643, 2010;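 active means over 150 percent of DMSO response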;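 further: median GFP channel fluorescence over all cells without mother daughter split; sample median GFP divided by mean DMSO control so 100% equals DMSO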
# s288c autofluor = compound autofluorescence in yeast s288c, dose response, artefact control for yeast TOR pathway GFP screen, s288c strain. shares compounds with LAP4-GFP MLPCN. S. cerevisiae s288c, 520 nm autofluorescence, flow cytometry, 3 h; hits give high values; zero means same as solvent-only cells. fluorescence change (kMESF span) at 33 µM. 610 tested, under 10 active;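 active means fluorescence span over the dose series, or activity score, above about 33, limit read from the data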
# Starred values were filed as active, the others as inactive; i = inactive; . = no result given.
SMILES,RPL19A-GFP yeast,AGP1 TOR yeast,LAP4-GFP MLPCN,MEP2 TOR yeast,CIT2-GFP yeast,T cell modulator,LAP4 cherry2,MEP2-GFP pick2,RPL19A-GFP pick2,CIT2 GFP CP2,AGP1-GFP pick2,others
COc1ccccc1C(CNC(=O)c1cccc(S(=O)(=O)Nc2ccc(C)cc2)c1)N1CCCC1 (configuration not stated),94,101,100,95,88,351,.,.,.,.,.,
COc1cc(NC(=O)c2ccccc2[N+](=O)[O-])ccc1NC(=O)c1cc2ccccc2o1,106,106,108,118,107,939,.,.,.,.,.,s288c autofluor=0.1
CSCCC(NC(=O)c1cccc([N+](=O)[O-])c1)C(=O)OCC(=O)N1CCCC1=O (configuration not stated),89,93,88,92,98,209,.,.,.,.,.,
O=C1NC(=Nc2ccccc2Cl)S/C1=C\c1cccc([N+](=O)[O-])c1,89,71,152*,82,79,284,142,98,92,121,83,
Clc1cc2cccnc2c2ncccc12,95,93,168*,109,83,i,131,108,95,95,89,
CC(=O)C(Cc1ccc(Cl)nc1)Cc1ccc(Cl)nc1,91,90,95,97,90,317,.,.,.,.,.,
Cc1oc2c(c1C(=O)O)C(=O)c1ccccc1C2=O,111,97,156*,88,74,552,133,133,110,117,119,
CCn1c(C)cc(C(=O)CSc2nnc(-c3ccco3)o2)c1C,96,94,109,97,94,403,.,.,.,.,.,
CCSc1nnc2ccc(-c3ccc(OC)c(OC)c3)nn12,97,111,89,97,151*,416,88,108,107,111,98,
O=C1OCCC1Sc1nnc(-c2ccc(Br)cc2)o1 (configuration not stated),65,26,98,174,105,345,99,100,100,110,97,
COc1ccc(CNC(=O)CN(C)S(=O)(=O)c2ccc(Br)s2)cc1,92,90,85,97,95,166,.,.,.,.,.,
COc1ccc(/C=N/NC(=O)C2(O)c3ccccc3-c3ccccc32)cc1,102,101,98,99,105,i,.,.,.,.,.,
